This assay concerns Rattus norvegicus. The assay is described as follows: In vivo inverse agonist activity at histamine 3 receptor in rat assessed as inhibition of RAMH-induced dipsogenia at 1 to 10 mg/kg, po measured after 3 days. It is filed as functional, organism-based. Put shortly: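 Rats were dosed orally with 1, 3 or 10 mg/kg, then given (R)-α-methylhistamine 2.5 mg/kg s.c. Water intake (mL) was measured and reported as mean ± SEM.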

Experimental findings from ChEMBL document CHEMBL4368912, “Discovery and Development of N-[4-(1-Cyclobutylpiperidin-4-yloxy)phenyl]-2-(morpholin-4-yl)acetamide Dihydrochloride (SUVN-G3031): A Novel, Potent, Selective, and Orally Active Histamine H3 Receptor Inverse Agonist with Robust Wake-Promoting Activity” (J Med Chem, 2019) are described below.

Each structure is given as a SMILES string. Active and inactive are the calls of the source. No cut-off for these calls is given here.

Take `Clc1ccc(CCCOCCCN2CCCCC2)cc1`: the inhibition result was “Active”.
